Experimental data reported in ChEMBL document CHEMBL4376859, “Prodrugs for nitroreductase-based cancer therapy-3: Antitumor activity of the novel dinitroaniline prodrugs/Ssap-NtrB enzyme suicide gene system: Synthesis, in vitro and in silico evaluation in prostate cancer” (Eur J Med Chem, 2020).
The source made the active and inactive calls. No cut-off for these calls is given here.

T1: Putative nitroreductase (Staphylococcus saprophyticus subsp. saprophyticus (strain ATCC 15305 / DSM20229 / NCIMB 8711 / NCTC 7292 / S-41), UniProt Q4A0P1)
T1 sequence (Q4A0P1 whole entry): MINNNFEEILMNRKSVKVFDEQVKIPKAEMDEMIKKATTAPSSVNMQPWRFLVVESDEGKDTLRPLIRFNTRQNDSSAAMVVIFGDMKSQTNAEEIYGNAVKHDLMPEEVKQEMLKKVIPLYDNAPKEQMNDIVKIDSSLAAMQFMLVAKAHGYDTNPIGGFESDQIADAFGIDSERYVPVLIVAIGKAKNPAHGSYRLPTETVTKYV

B1: Nitroreductase (Bacillus amyloliquefaciens) (protein)
chain: MKVLVLAVHPDMENSAVNKAWAEELKKHDELTVRELYKEYPDGQIDAEKERQLCEQYDRIVFQFPLYWYSAPPLLKTWMDHVLSYGWAYGSKGKALHGKELMLAVSVGAGEDAYQAGGSNHFTLSELLRPFQAMANFTGMTYLPAFALYGVNGADATDIHDNAKRLAAYIKKSF

Assays:
[1] = tested on: PC-3; experiment: Cytotoxicity against human PC3 cells assessed as cell viability at 9 to 150 uM after 48 hrs by MTT assay relative to control; type: functional
Method in brief: (§1)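 Hep3B hepatoma, PC-3 prostate cancer and HUVEC (healthy control) cells were exposed to nitro compounds at 150, 75, 38, 19 and 9 µM for 24 h and 48 h. Viability was read by MTT assay, and IC50 values were derived from the growth inhibition curves.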

[2] = tested on: PC-3; experiment: Cytotoxicity against human PC3 cells assessed as cell viability at 9 to 150 uM after 24 hrs by MTT assay relative to control; type: functional; method in brief: as §1
[3] = target: T1, Putative nitroreductase; experiment: Substrate activity at Staphylococcus saprophyticus nitroreductase NtrB assessed as enzyme specific activity using NADH as cofactor in Tris-Cl buffer at pH 7.5 by HPLC analysis; type: ADME
[4] = Cytotoxicity against human HUVEC cells assessed as cell viability at 9 to 150 uM after 24 hrs by MTT assay relative to control; type: cell-based; details: read-out: Activity; method in brief: as §1
[5] = Cytotoxicity against human HUVEC cells assessed as cell viability at 9 to 150 uM after 48 hrs by MTT assay relative to control; type: cell-based; details: read-out: Activity; method in brief: as §1
[6] = tested on: Hep 3B2; experiment: Cytotoxicity against human Hep3B cells assessed as cell viability at 9 to 150 uM after 24 hrs by MTT assay relative to control; type: functional; method in brief: as §1
[7] = target: T1, Putative nitroreductase; experiment: Substrate activity at Staphylococcus saprophyticus nitroreductase expressed in Escherichia coli BL21 (DE3) assessed as retention time by HPLC analysis; type: ADME
[8] = target: T1, Putative nitroreductase; experiment: Substrate activity at Staphylococcus saprophyticus nitroreductase NtrB assessed as Kcat/Km using NADH as cofactor in Tris-Cl buffer at pH 7.5 by HPLC analysis relative to CB1954/NfsB; type: ADME
[9] = tested on: Hep 3B2; experiment: Cytotoxicity against human Hep3B cells assessed as cell viability after 48 hrs by MTT assay; type: functional, cell-based; method in brief: as §1
[10] = tested on: Hep 3B2; experiment: Cytotoxicity against human Hep3B cells assessed as cell viability at 9 to 150 uM after 48 hrs by MTT assay relative to control; type: functional; method in brief: as §1
[11] = tested on: PC-3; experiment: Cytotoxicity against human PC3 cells […] Staphylococcus saprophyticus nitroreductase NtrB assessed as reduction in cell viability in presence of NADH as cofactor after 48 hrs by SRB assay; type: functional, cell-based; details: PC-3, 48 h
Method in brief: (§2)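 Compounds were reduced outside the cells by purified His-tag (Ni column) Ssap-NtrB. The reaction mix held 600 µM NADH and compound (150, 39, 9 µM, or 180, 18, 1.8 nM) and was applied to PC-3 cells. Controls were compound alone in 25 mM Tris/HCl pH 7.5, and enzyme alone at 31 µg/mL. After 48 h, SRB absorbance was read at 492 nm and converted to % viability.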

[12] = tested on: PC-3; experiment: Cytotoxicity against human PC3 cells assessed as reduction in cell viability after 48 hrs by SRB assay; type: functional, cell-based; method in brief: as §2
[13] = tested on: PC-3; experiment: Cytotoxicity against human PC3 cells […] Staphylococcus saprophyticus nitroreductase NtrB assessed as cell viability at 150 uM in presence of NADH as cofactor after 48 hrs by SRB assay relative to control; type: functional; details: PC-3, 48 h, read-out: Activity; method in brief: as §2
[14] = substrate: NC(=O)c1cc(N2CC2)c([N+](=O)[O-])cc1[N+](=O)[O-]; experiment: Substrate activity at Bacillus amyloliquefaciens nitroreductase ywrO assessed as Km using NADPH as cofactor in sodium phosphate buffer at pH 7.5 by HPLC analysis; type: ADME

Molecule	Activity [1]	Activity [2]	Activity [3]	viability at 24 h, up to 150 µM [4]	viability at 48 h, up to 150 µM [5]	Activity [6]	Retention_time [7]	fold change (FC) [8]	IC50 [9]	Activity [10]	IC50 [11]	Activity [12]	viability at 150 µM [13]	Km [14]	kcat [14]	kcat/Km [14]
O=[N+]([O-])c1cc([N+](=O)[O-])c(Nc2ccc(S(=O)(=O)O)cc2)cc1Nc1ccc(S(=O)(=O)O)cc1	>80%	>80%	2.12 U/mg	> 80%	> 80%	51 - 80%	4.4 min	2.37	71.9 µM	–	–	–	–	–	–	–
O=[N+]([O-])c1ccc(N2CCC[C@H]2CO)c([N+](=O)[O-])c1	–	–	–	> 80%	> 80%	>80%	15.1 min	–	–	>80%	> 150 µM	inactive	50%	–	–	–
O=[N+]([O-])c1ccc(NC2CCCCC2)c([N+](=O)[O-])c1	>80%	>80%	–	> 80%	> 80%	>80%	20.58 min	–	–	>80%	> 150 µM	inactive	50%	–	–	–
O=[N+]([O-])c1ccc(N2CCCC(O)C2)c([N+](=O)[O-])c1 (stereo not given)	–	–	–	> 80%	> 80%	>80%	14.9 min	–	–	>80%	150 µM	inactive	50%	–	–	–
CCNc1ccc([N+](=O)[O-])cc1[N+](=O)[O-]	>80%	>80%	–	> 80%	> 80%	51 - 80%	16.92 min	–	–	51 - 80%	6.43 µM	inactive	–	–	–	–
O=C(CC(F)(F)F)Nc1cc(N2CCOCC2)c([N+](=O)[O-])cc1[N+](=O)[O-]	–	–	0.99 U/mg	> 80%	51 to 80%	51 - 80%	21.8 min	4.73	–	51 - 80%	–	–	–	–	–	–
O=[N+]([O-])c1ccc(Nc2cc(F)cc(F)c2)c([N+](=O)[O-])c1	>80%	>80%	–	51 to 80%	51 to 80%	>80%	17.74 min	–	89.4 µM	–	–	inactive	–	–	–	–
O=[N+]([O-])c1ccc(N2CCCCC2)c([N+](=O)[O-])c1	>80%	>80%	0.49 U/mg	> 80%	51 to 80%	51 - 80%	24.21 min	–	50.3 µM	–	–	inactive	–	–	–	–
O=[N+]([O-])c1ccc(N2CCOCC2)c([N+](=O)[O-])c1	>80%	>80%	–	> 80%	> 80%	>80%	19.38 min	1.25	–	51 - 80%	> 150 µM	inactive	50%	–	–	–
COCCC(=O)Oc1cc(N2CCOCC2)c([N+](=O)[O-])cc1[N+](=O)[O-]	–	–	–	51 to 80%	51 to 80%	>80%	–	–	–	>80%	–	–	–	–	–	–
CC(C)CC(=O)Oc1cc(N2CCOCC2)c([N+](=O)[O-])cc1[N+](=O)[O-]	–	–	–	51 to 80%	51 to 80%	>80%	24.6 min	–	–	>80%	–	–	–	–	–	–
CN(C)C(=O)Oc1cc(N2CCOCC2)c([N+](=O)[O-])cc1[N+](=O)[O-]	–	–	–	51 to 80%	51 to 80%	>80%	19.28 min	–	–	>80%	–	–	–	–	–	–
CCC(=O)Oc1cc(N2CCOCC2)c([N+](=O)[O-])cc1[N+](=O)[O-]	–	–	–	51 to 80%	51 to 80%	>80%	–	–	–	>80%	–	–	–	–	–	–
COc1cccc(Nc2ccc([N+](=O)[O-])cc2[N+](=O)[O-])c1	>80%	>80%	–	> 80%	> 80%	>80%	18.56 min	–	–	>80%	> 150 µM	inactive	50%	–	–	–
Nc1ccccc1Nc1ccc([N+](=O)[O-])cc1[N+](=O)[O-]	>80%	>80%	–	> 80%	> 80%	>80%	16.85 min	0.41	–	>80%	15 µM	inactive	–	–	–	–
B1	–	–	–	–	–	–	–	–	–	–	–	–	–	618 µM	8.2 s⁻¹	13300 M⁻¹ s⁻¹
